# How the values were obtained:
# Type in all cases: functional
# [1] = test system: Escherichia coli; assay: Antibacterial activity against Escherichia coli ATCC 25922 assessed as resistant colonies recovered one step below mutant prevention concentration
# Summary of the method: (§1)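 Resistant colonies recovered from Mueller-Hinton plates one concentration step below the MPC for each fluoroquinolone were retested for MIC. Mutants taken from plated concentrations closest to the MPC had the QRDRs of gyrA and parC analysed.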
# [2] = test system: Escherichia coli; assay: Antibacterial activity against Escherichia coli ATCC 25922 expressing qnrS gene and pBK-QnrS1 assessed as resistant colonies recovered one step below mutant prevention concentration; summary of the method: as §1
# [3] = test system: Escherichia coli; assay: Antibacterial activity against qnrA gene expressing Escherichia coli ATCC 25922 harboring ParC S80R mutant and pBK-QnrA1 by broth microdilution method
# [4] = test system: Escherichia coli; assay: Antibacterial activity against qnrA gene expressing Escherichia coli ATCC 25922 harboring GyrA S83L mutant and pBK-QnrA1 assessed as earliest time required to resistant colonies visible one step below mutant prevention concentration
# [5] = test system: Escherichia coli; assay: Antibacterial activity against qnrB gene expressing Escherichia coli ATCC 25922 harboring ParC S80R mutant and pBK-QnrB1 by broth microdilution method
# [6] = test system: Escherichia coli; assay: Antibacterial activity against Escherichia coli ATCC 25922 expressing qnrS gene and pBK-QnrS1 assessed as mutant prevention concentration
# [7] = test system: Escherichia coli; assay: Ratio of mutant prevention concentration to MIC for Escherichia coli ATCC 25922 expressing qnrA gene and pBK-QnrA1
# Summary of the method: (§2)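 MIC: broth microdilution per CLSI, in duplicate. The ratio is MPC over MIC. Strains are E. coli ATCC 25922 or its GyrA Ser83Leu gene-replacement mutant, with qnr genes on pBK-CMV introduced by electroporation.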
# [8] = test system: Escherichia coli; assay: Antibacterial activity against Escherichia coli ATCC 25922 expressing qnrA gene and pBK-QnrA1 assessed as resistant colonies recovered one step below mutant prevention concentration; summary of the method: as §1
# [9] = test system: Escherichia coli; assay: Ratio of mutant prevention concentration to MIC for qnrA gene expressing Escherichia coli ATCC 25922 harboring GyrA S83L mutant and pBK-QnrA1; summary of the method: as §2
# [10] = test system: Escherichia coli; assay: Antibacterial activity against qnrA gene expressing Escherichia coli ATCC 25922 harboring GyrA S83L mutant and pBK-QnrA1 by broth microdilution method
# [11] = test system: Escherichia coli; assay: Antibacterial activity against qnrB gene expressing Escherichia coli ATCC 25922 harboring GyrA S83L mutant and pBK-QnrB1 assessed as mutant prevention concentration
# [12] = test system: Escherichia coli; assay: Antibacterial activity against Escherichia coli ATCC 25922 expressing qnrA gene and pBK-QnrA1 by broth microdilution method
# [13] = test system: Escherichia coli; assay: Antibacterial activity against Escherichia coli ATCC 25922 expressing qnrB gene and pBK-QnrB1 assessed as mutant prevention concentration
# [14] = test system: Escherichia coli; assay: Ratio of mutant prevention concentration to MIC for Escherichia coli ATCC 25922 expressing qnrS gene and pBK-QnrS1; summary of the method: as §2
# [15] = test system: Escherichia coli; assay: Antibacterial activity against qnrS gene expressing Escherichia coli ATCC 25922 harboring GyrA S83L mutant and pBK-QnrS1 by broth microdilution method
# [16] = test system: Escherichia coli; assay: Antibacterial activity against Escherichia coli ATCC 25922 expressing qnrB gene and pBK-QnrB1 by broth microdilution method
# [17] = test system: Escherichia coli; assay: Antibacterial activity against Escherichia coli ATCC 25922 expressing qnrS gene and pBK-QnrS1 assessed as earliest time required to resistant colonies visible one step below mutant prevention concentration
# [18] = test system: Escherichia coli; assay: Antibacterial activity against Escherichia coli ATCC 25922 harboring GyrA S83L mutant by broth microdilution method
# [19] = test system: Escherichia coli; assay: Ratio of mutant prevention concentration to MIC for Escherichia coli ATCC 25922 expressing qnrB gene and pBK-QnrB1; summary of the method: as §2
# [20] = test system: Escherichia coli; assay: Antibacterial activity against qnrS gene expressing Escherichia coli ATCC 25922 harboring ParC S80R mutant and pBK-QnrS1 by broth microdilution method
# [21] = test system: Escherichia coli; assay: Antibacterial activity against Escherichia coli ATCC 25922 expressing qnrA gene and pBK-QnrA1 assessed as mutant prevention concentration
# [22] = test system: Escherichia coli; assay: Antibacterial activity against Escherichia coli ATCC 25922 assessed as earliest time required to resistant colonies visible one step below mutant prevention concentration
# [23] = test system: Escherichia coli; assay: Ratio of mutant prevention concentration to MIC for Escherichia coli ATCC 25922; summary of the method: as §2
# [24] = test system: Escherichia coli; assay: Antibacterial activity against Escherichia coli ATCC 25922 harboring GyrA S83L mutant assessed as earliest time required to resistant colonies visible one step below mutant prevention concentration
# [25] = test system: Escherichia coli; assay: Antibacterial activity against qnrB gene expressing Escherichia coli ATCC 25922 harboring GyrA S83L mutant and pBK-QnrB1 assessed as resistant colonies recovered one step below mutant prevention concentration; summary of the method: as §1
# [26] = test system: Escherichia coli; assay: Antibacterial activity against qnrA gene expressing Escherichia coli ATCC 25922 harboring GyrA S83L mutant and pBK-QnrA1 assessed as resistant colonies recovered one step below mutant prevention concentration; summary of the method: as §1
# [27] = test system: Escherichia coli; assay: Antibacterial activity against qnrB gene expressing Escherichia coli ATCC 25922 harboring ParC S80R mutant, ParC S80R mutant and pBK-QnrB1 by broth microdilution method
# [28] = test system: Escherichia coli; assay: Antibacterial activity against Escherichia coli ATCC 25922 harboring ParC S80R mutant by broth microdilution method
# [29] = test system: Escherichia coli; assay: Antibacterial activity against Escherichia coli ATCC 25922 harboring GyrA S83L mutant assessed as resistant colonies recovered one step below mutant prevention concentration; summary of the method: as §1
# [30] = test system: Escherichia coli; assay: Antibacterial activity against Escherichia coli ATCC 25922 by broth microdilution method
# [31] = test system: Escherichia coli; assay: Antibacterial activity against qnrA gene expressing Escherichia coli ATCC 25922 harboring GyrA S83L mutant and pBK-QnrA1 assessed as mutant prevention concentration
# [32] = test system: Escherichia coli; assay: Antibacterial activity against qnrS gene expressing Escherichia coli ATCC 25922 harboring ParC S80R mutant, ParC S80R mutant and pBK-QnrS1 by broth microdilution method
# [33] = test system: Escherichia coli; assay: Antibacterial activity against qnrS gene expressing Escherichia coli ATCC 25922 harboring GyrA S83L mutant and pBK-QnrS1 assessed as mutant prevention concentration
# [34] = test system: Escherichia coli; assay: Antibacterial activity against Escherichia coli ATCC 25922 expressing qnrA gene and pBK-QnrA1 assessed as earliest time required to resistant colonies visible one step below mutant prevention concentration
# [35] = test system: Escherichia coli; assay: Antibacterial activity against Escherichia coli ATCC 25922 harboring GyrA S83L mutant assessed as mutant prevention concentration
# [36] = test system: Escherichia coli; assay: Ratio of mutant prevention concentration to MIC for qnrB gene expressing Escherichia coli ATCC 25922 harboring GyrA S83L mutant and pBK-QnrB1; summary of the method: as §2
# [37] = test system: Escherichia coli; assay: Ratio of mutant prevention concentration to MIC for qnrS gene expressing Escherichia coli ATCC 25922 harboring GyrA S83L mutant and pBK-QnrS1; summary of the method: as §2
structure (smiles),measurement,setting,value
CCn1cc(C(=O)O)c(=O)c2cc(F)c(N3CCNCC3)cc21 [NORFLOXACIN],MIC,[1],0.25 µg/mL
same,MIC,[2],1 µg/mL
same,MBC,[3],2 µg/mL
same,MIC,[3],0.5 µg/mL
same,Time,[4],24 h
same,MBC,[5],0.5 µg/mL
same,MIC,[5],0.5 µg/mL
same,Activity,[6],8 µg/mL
same,Ratio,[7],16
same,MIC,[8],1 µg/mL
same,Ratio,[9],16
same,MBC,[10],2 µg/mL
same,MIC,[10],2 µg/mL
same,Activity,[11],16 µg/mL
same,MBC,[12],1 µg/mL
same,MIC,[12],0.5 µg/mL
same,Activity,[13],8 µg/mL
same,Ratio,[14],16
same,MBC,[15],4 µg/mL
same,MIC,[15],2 µg/mL
same,MBC,[16],0.5 µg/mL
same,MIC,[16],0.25 µg/mL
same,Time,[17],24 h
same,MBC,[18],0.5 µg/mL
same,MIC,[18],0.125 µg/mL
same,Ratio,[19],32
same,MBC,[20],0.5 µg/mL
same,MIC,[20],0.5 µg/mL
same,Activity,[21],8 µg/mL
same,Time,[22],48 h
same,Ratio,[23],266.7
same,Time,[24],24 h
same,MIC,[25],2 µg/mL
same,MIC,[26],8 µg/mL
same,MBC,[27],4 µg/mL
same,MIC,[27],4 µg/mL
same,MBC,[28],0.03 µg/mL
same,MIC,[28],0.03 µg/mL
same,MIC,[29],2 µg/mL
same,MBC,[30],0.03 µg/mL
same,MIC,[30],0.015 µg/mL
same,Activity,[31],16 µg/mL
same,MBC,[32],16 µg/mL
same,MIC,[32],8 µg/mL
same,Activity,[33],32 µg/mL
same,Time,[34],24 h
same,Activity,[35],8 µg/mL
same,Ratio,[36],16
same,Ratio,[37],16

# From ChEMBL document CHEMBL1687848, “In vitro effect of qnrA1, qnrB1, and qnrS1 genes on fluoroquinolone activity against isogenic Escherichia coli isolates with mutations in gyrA and parC” (2011)
